Series [1] is described as follows: Half-life value of the compound. It counts as ADME. The essentials:
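Chemical stability: compound dissolved at 1 mg/mL in 0.5 M MOPS, pH 8.0, held at 25 °C in capped vial; aliquots quenched in 2% aqueous TFA and analysed by reverse-phase HPLC over one to two half-lives. Peak areas fit to first-order decay F(t)=A/2^(t/t1/2) to give t1/2.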

The target of a further series is T1, Neutrophil elastase (Homo sapiens, UniProt P08246).
T1 sequence (P08246 whole entry): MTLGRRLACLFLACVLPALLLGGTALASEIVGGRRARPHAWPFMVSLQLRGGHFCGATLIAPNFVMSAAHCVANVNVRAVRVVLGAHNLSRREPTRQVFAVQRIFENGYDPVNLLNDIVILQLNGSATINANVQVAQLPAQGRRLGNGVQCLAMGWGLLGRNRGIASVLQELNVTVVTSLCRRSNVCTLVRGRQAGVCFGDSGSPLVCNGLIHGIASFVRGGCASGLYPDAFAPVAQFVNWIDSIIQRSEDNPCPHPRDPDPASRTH
As to the kind of experiment: Inhibitory activity against HLE at 10 min (48 mM conc).

A short description of series [2]: Inhibition of elastin solubilization. In kind it is functional.
Series [3] concerns Cricetinae gen. sp. Kind of series: Inhibition of lung hemorrhage at 200 ug/animal. It counts as functional, Cricetulus griseus. Summed up: (§1)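 Hamster duration protocol: 200 μg/animal given intratracheally 60, 120, 180 or 240 min before IT HLE instillation; hemorrhage scored after 3 h as hemoglobin (414 nm) in saline lung lavage, relative to vehicle-treated animals; three animals per point. T50 taken as time at which 50% inhibition is still obtained.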

In series [4] the test system is Cricetinae gen. sp. As to the kind of experiment: Inhibitory activity against Human Leukocyte Elastase by Lung Hemorrhage assay (Effective dose at 15 microg). It counts as functional, Cricetulus griseus.
The subject of series [5] is Cricetinae gen. sp. Kind of series: Compound was evaluated in vivo for inhibition of HLE-induced hemorrhage in hamster lung at 200 microg 1 hr after administration prior to HLE. In kind it is functional, Cricetulus griseus. Summed up:
as §1

The test system of series [6] is Cricetinae gen. sp. Kind of series: Compound was evaluated in vivo for inhibition of HLE-induced hemorrhage in hamster lung at 200 microg 2 hr after administration prior to HLE. In kind it is functional, Cricetulus griseus. The essentials: as §1
The subject of series [7] is Cricetinae gen. sp. Kind of series: Compound was evaluated in vivo for inhibition of HLE-induced hemorrhage in hamster lung at 200 microg 3h after administration prior to HLE. In kind it is functional, Cricetulus griseus. The essentials: as §1
Series [8] deals with Cricetinae gen. sp. As to the kind of experiment: Compound was evaluated in vivo for inhibition of HLE-induced hemorrhage in hamster lung at 200 microg 4 hr after administration prior to HLE. It counts as functional, Cricetulus griseus. Summed up:
as §1

In series [9] the test system is Cricetinae gen. sp. Kind of series: Compound was evaluated in vivo for inhibition of HLE-induced hemorrhage in hamster lung at 10 microg 30 min after administration prior to HLE. It counts as functional, Cricetulus griseus. The essentials: (§2)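 Hamster, intratracheal dosing of compound (per animal) 30 min before IT instillation of 50 μg HLE (50 units in Experimental); hemorrhage read 3 h later: lungs lavaged with saline, hemoglobin in lavage measured at 414 nm. Percent inhibition from drug-treated vs vehicle-treated hemorrhage; three animals per dose and time. Titration at 100, 30, 10, 3 μg/animal gives ED50.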

For series [10], the system named is Cricetinae gen. sp. As to the kind of experiment: Compound was evaluated in vivo for inhibition of HLE-induced hemorrhage in hamster lung at 30 microg 30 min after administration prior to HLE. In kind it is functional, Cricetulus griseus. Summed up: as §2
Series [11] has as its system Cricetinae gen. sp. As to the kind of experiment: Compound was evaluated in vivo for inhibition of HLE-induced hemorrhage in hamster lung at 100 microg 30 min after administration prior to HLE. In kind it is functional, Cricetulus griseus. The essentials: as §2
The subject of series [12] is Cricetinae gen. sp. As to the kind of experiment: Inhibitory activity against Human Leukocyte Elastase by Lung Hemorrhage assay. It counts as functional, Cricetulus griseus.
Series [13] is filed under the species Homo sapiens. Kind of series: Inhibitory activity against Clotting cascade at 10 min (240 nM conc). It counts as functional. Summed up:
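Whole clotting cascade tested with compound at 240 nM; percent inhibition at 10 min.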

For series [14], the species on record is Homo sapiens. Kind of series: Inhibitory activity against Complement cascade at 10 min (120 mM conc). In kind it is functional.
In another series the target is Pepsin A (Homo sapiens) (UniProt P0DJD9). As to the kind of experiment: Inhibitory activity against Pepsin at 48 mM for 10 min. The essentials:
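Pepsin activity was tracked at 310 nm as hydrolysis of 1 mM Phe-Gly-His-p-NO2-Phe-Phe-Ala-OMe in 0.04 M formate buffer at pH 4.0. Percent inhibition was read at 10 min.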

Series [15] deals with Plasminogen (Homo sapiens) (UniProt P00747). As to the kind of experiment: Inhibitory activity against Plasmin at 10 min (48 mM conc) using 0.2 mM Tosyl-Gly-Pro-Arg-p-nitroanilide as substrate. The essentials:
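Human plasmin run under the same conditions as the HLE assay, with 0.2 mM Tosyl-Gly-Pro-Arg-p-nitroanilide as substrate. Inhibitor at 48 mM (so in the source). Percent inhibition read at 10 min.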

For the next series, the target named is T2, Papain (Carica papaya) (UniProt P00784).
T2 sequence (whole entry): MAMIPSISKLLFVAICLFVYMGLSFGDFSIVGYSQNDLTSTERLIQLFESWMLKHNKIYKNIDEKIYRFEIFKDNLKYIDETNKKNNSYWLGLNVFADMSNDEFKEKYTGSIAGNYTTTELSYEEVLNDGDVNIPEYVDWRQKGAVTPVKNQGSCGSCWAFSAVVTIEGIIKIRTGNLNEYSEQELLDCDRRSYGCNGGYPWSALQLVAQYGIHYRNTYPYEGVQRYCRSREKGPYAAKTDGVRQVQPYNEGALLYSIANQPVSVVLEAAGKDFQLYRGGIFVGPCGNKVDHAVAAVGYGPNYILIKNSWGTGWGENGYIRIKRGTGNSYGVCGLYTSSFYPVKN
Kind of series: Inhibitory activity against Papain at 10 min (48 mM conc). Summed up: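 Papain activity was read at 410 nm as p-nitroanilide release from benzoyl-Arg-p-nitroanilide, in pH 7.5 TES with 0.001 M EDTA, 0.005 M Cys and 10% DMSO. Percent inhibition was taken at 10 min.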

For series [16], the target named is T3, Thermolysin (Bacillus thermoproteolyticus) (UniProt P00800).
T3 sequence (whole entry): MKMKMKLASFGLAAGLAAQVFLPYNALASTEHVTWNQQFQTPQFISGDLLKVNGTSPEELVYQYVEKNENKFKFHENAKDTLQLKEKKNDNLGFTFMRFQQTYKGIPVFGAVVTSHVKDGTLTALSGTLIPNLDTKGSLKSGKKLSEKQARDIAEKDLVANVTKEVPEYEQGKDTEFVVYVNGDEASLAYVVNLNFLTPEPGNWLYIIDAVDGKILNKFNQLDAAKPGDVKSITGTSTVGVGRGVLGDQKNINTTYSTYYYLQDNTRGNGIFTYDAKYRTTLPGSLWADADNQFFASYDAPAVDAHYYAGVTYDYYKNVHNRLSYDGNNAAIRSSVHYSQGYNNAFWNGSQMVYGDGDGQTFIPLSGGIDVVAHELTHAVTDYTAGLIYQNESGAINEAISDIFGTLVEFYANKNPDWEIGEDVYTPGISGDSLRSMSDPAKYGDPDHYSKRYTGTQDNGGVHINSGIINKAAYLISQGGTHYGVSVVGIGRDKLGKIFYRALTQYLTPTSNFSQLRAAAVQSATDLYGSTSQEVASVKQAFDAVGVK
As to the kind of experiment: Inhibitory activity against Thermolysin at 10 min (48 mM conc). The essentials:
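Thermolysin cleaved 0.2 mM Suc-Ala-Ala-Phe-AMC in pH 7.5 TES with excess leucine aminopeptidase. Released 7-amino-4-methylcoumarin was read by fluorescence (ex 383, em 455). Percent inhibition was taken at 10 min.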

Series [17] can be described thus: Partion ratio of the compound. It counts as ADME.
The species named for the next series is Rattus norvegicus. Kind of series: Inhibition of lung hemorrhage caused by elastase in an acute reverse passive Arthus reaction in rat at 250 ug/animal (ED50=55 ug). In kind it is functional.
In series [18] the target is Prothrombin (Homo sapiens) (UniProt P00734). Kind of series: Inhibitory activity against Thrombin at 10 min (48 mM conc). The essentials: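 Human thrombin was assayed colorimetrically with 0.2 mM Tosyl-Gly-Pro-Arg-p-nitroanilide as substrate. Percent inhibition was read at 10 min.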
Series [19] concerns the target T4, Neutrophil elastase (Homo sapiens) (UniProt P08246).
T4 sequence (whole entry): T1 sequence (P08246 whole entry)

Series [20] deals with T5, Cathepsin G (Homo sapiens) (UniProt P08311).
T5 sequence (whole entry): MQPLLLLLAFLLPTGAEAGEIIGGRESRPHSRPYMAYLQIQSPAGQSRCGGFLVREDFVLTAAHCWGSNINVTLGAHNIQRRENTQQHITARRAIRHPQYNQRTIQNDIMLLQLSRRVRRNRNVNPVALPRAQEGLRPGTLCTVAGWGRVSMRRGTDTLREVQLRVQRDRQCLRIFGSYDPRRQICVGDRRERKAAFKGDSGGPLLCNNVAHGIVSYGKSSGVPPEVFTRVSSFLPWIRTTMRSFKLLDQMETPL
As to the kind of experiment: Inhibitory activity against Cathepsin G at 10 min (48 mM conc)using t-Boc-Tyr-ONp as substrate.

Chain of Pepsin A (Homo sapiens) (P0DJD9 63-388 limits assumed): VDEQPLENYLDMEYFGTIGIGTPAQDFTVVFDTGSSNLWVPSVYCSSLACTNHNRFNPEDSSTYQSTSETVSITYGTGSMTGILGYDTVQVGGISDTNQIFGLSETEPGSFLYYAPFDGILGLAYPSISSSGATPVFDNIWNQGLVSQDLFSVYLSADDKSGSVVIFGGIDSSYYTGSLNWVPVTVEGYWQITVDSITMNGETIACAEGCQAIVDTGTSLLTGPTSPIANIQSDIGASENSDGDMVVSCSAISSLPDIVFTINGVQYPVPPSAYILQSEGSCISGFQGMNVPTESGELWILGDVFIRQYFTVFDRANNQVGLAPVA
Chain of Plasminogen (Homo sapiens) (P00747 97-580 limits assumed): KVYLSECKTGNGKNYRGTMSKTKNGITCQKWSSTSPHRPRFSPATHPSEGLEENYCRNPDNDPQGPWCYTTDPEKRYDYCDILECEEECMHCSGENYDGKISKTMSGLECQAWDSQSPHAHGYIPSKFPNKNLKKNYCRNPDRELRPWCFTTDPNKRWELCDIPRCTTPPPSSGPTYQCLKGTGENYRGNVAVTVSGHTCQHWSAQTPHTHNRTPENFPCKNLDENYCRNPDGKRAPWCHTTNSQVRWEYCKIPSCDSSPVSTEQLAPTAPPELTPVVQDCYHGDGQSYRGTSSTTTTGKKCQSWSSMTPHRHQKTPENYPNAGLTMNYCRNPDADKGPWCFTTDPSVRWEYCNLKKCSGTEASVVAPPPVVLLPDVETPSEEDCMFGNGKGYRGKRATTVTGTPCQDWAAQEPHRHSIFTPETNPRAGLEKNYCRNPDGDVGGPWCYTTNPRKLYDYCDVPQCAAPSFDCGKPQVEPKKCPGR
Chain of Plasminogen (Homo sapiens) (P00747 581-810 limits assumed): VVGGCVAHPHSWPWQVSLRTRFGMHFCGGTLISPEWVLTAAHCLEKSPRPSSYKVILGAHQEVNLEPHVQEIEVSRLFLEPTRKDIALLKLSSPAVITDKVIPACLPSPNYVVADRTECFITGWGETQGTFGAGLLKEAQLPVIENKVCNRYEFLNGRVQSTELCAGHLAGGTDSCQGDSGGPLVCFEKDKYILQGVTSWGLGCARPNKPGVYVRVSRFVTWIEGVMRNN

Broadly, the half-life is the time needed for the level to fall by half in the phase considered. A higher half-life goes with slow loss. Broadly, the Ki is the dissociation constant of the complex between target and ligand, obtained from inhibition or displacement. Read a low Ki as a stronger hold on the target. A word on the IC50: it is the point on the concentration scale where inhibition reaches its midpoint. A lower IC50 goes with greater potency. As usually defined, the Inhibition is the relative decrease from the control value, in per cent. As usually defined, the inhibition is the change of the read-out against control, counted positive when it falls. In [1], `CO[C@H]1C(=O)N2C(C(=O)N3CCC[C@H]3C(=O)O)=C(COC(C)=O)CS(=O)(=O)[C@H]12` gave a half-life of 21 h. This molecule also registered a Ki at Neutrophil elastase of 1700 nM. In series [2], the IC50 worked out at 500 nM. For the same molecule, the T50 in the series on Cricetinae gen. sp. [3] worked out at 185 min. Moreover, the ED50 with Cricetinae gen. sp. [4] came to 30 µg. The Inhibition with Cricetinae gen. sp. [5] amounted to 99%; with Cricetinae gen. sp. [6] it was 97%; in the series with Cricetinae gen. sp. [7], 78%; with Cricetinae gen. sp. [8], 32%; in the series with Cricetinae gen. sp. [9], 77%; with Cricetinae gen. sp. [10] it was 86%. Moreover, the Inhibition is reported as 93% in the series on Cricetinae gen. sp. [11]; 70% in the series on Cricetinae gen. sp. [12]; -8% in the series listed under Homo sapiens [13]; 6% in the series filed under Homo sapiens [14]; 87% in the series listed under Rattus norvegicus. The inhibition at Pepsin A (Homo sapiens) is 0%; in series [15], 14%; at Papain (Carica papaya), 0%; in [16], 0%; in [18] it was 0%; in series [20] it was 18%. Further, the Partition ratio in series [17] is listed as 2. The same molecule displayed a k obs / 1 in series [19] of 3800 M⁻¹ s⁻¹.

For the origin of these results see ChEMBL document CHEMBL1125311, “Inhibition of human leukocyte elastase. 4. Selection of a substituted cephalosporin (L-658,758) as a topical aerosol” (J Med Chem, 1992).
